Measured values: ChEMBL document CHEMBL1145806, “Discovery and structural modification of inhibitors of methionine aminopeptidases from Escherichia coli and Saccharomyces cerevisiae” (J Med Chem, 2003)
≈ marks a conversion by molar mass, not a printed value.

What follows are compounds tested on Staphylococcus aureus (assay: Antibacterial activity against Staphylococcus aureus ATCC 25923 was determined after 24 hr). Details: ATCC 25923, 24 h.
Format: functional
`O=C(Nc1cccnc1C(=O)Nc1nccs1)c1ccccc1F` gave an MIC of 15.6 µg/mL (≈ 45.6 µM). With `CCC(=O)Oc1cccnc1C(=O)Nc1nccs1` the MIC was 125 µg/mL (≈ 451 µM). Compound `O=CNc1cccnc1C(=O)Nc1nccs1` has an MIC of 62.5 µg/mL (≈ 252 µM). `O=C(Nc1nccs1)c1ccccn1` was tested, and the MIC was 2 µg/mL (≈ 9.74 µM). `C=CCC(=O)Nc1cccnc1C(=O)Nc1nccs1` gave an MIC of 62.5 µg/mL (≈ 217 µM).

What follows are compounds tested against T1, Methionine aminopeptidase 1 (Saccharomyces cerevisiae S288c, UniProt Q01662) (assay: Inhibitory activity against type I methionine aminopeptidase from Saccharomyces cerevisiae). Details: not given.
T1 sequence (Q01662 whole entry): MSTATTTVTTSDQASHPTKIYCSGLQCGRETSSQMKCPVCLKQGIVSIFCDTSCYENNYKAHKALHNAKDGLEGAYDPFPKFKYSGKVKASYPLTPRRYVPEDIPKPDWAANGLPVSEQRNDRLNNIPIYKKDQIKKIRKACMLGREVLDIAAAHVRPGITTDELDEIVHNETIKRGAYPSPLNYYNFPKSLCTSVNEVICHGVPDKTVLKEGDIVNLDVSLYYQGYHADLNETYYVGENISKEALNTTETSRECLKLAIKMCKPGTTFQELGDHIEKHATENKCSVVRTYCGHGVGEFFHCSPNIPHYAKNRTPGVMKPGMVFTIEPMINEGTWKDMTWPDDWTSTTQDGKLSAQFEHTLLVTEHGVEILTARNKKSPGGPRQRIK
In short: (§1)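 Co(II)-activated enzyme: preincubated 30 min in 25 mM HEPES pH 7.5, 150 mM KCl, 15 mM methionine, 500 μM CoCl2. Chromogenic assay in 50 mM MOPS pH 7.0 with 1 mM DTNB and 100 μM thiopeptolide Met-S-Gly-Phe-OH. Final enzyme was 150 nM for EcMetAP1 and 330 nM for ScMetAP1. Hydrolysis read at 412 nm for 60 s. IC50 from inhibitor dilutions, […].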
Work on `O=C(Nc1cccnc1C(=O)Nc1nccs1)c1ccccc1F` yielded an IC50 of over 100 µM. In the case of `O=C(Oc1cccnc1C(=O)Nc1nccs1)c1ccc(F)c(Br)c1`, the IC50 is reported as 3.4 µM. `CCCCCC(=O)Oc1cccnc1C(=O)Nc1nccs1` showed an IC50 of 1.74 µM. `O=C(Oc1cccnc1C(=O)Nc1nccs1)c1cccc([N+](=O)[O-])c1` showed an IC50 of over 100 µM. Work on `CC(C)(C)OC(=O)Nc1cccnc1C(=O)Nc1nccs1` yielded an IC50 of 3.35 µM. `O=C(Nc1cccnc1C(=O)Nc1nccs1)c1ccccc1` was tested, and the IC50 was over 100 µM. Work on `CCCC[C@@H](N)[C@H](O)C(=O)N[C@@H](C)C(=O)N[C@@H](CC(C)C)C(=O)OC` yielded an IC50 of 95.1 µM. `O=C(Oc1cccnc1C(=O)Nc1nccs1)c1ccc(F)cc1` gave an IC50 of 62 µM. `O=C(Oc1cccnc1C(=O)Nc1nccs1)c1ccccc1F` gave an IC50 of 16 µM. Compound `O=C(Nc1nccs1)c1ncccc1NC(=O)C(F)(F)F` has an IC50 of 4.92 µM. `O=C(Nc1nccs1)c1ncccc1O` gave an IC50 of 4.86 µM. `C/C=C(\C)C(=O)Oc1cccnc1C(=O)Nc1nccs1` gave an IC50 of 0.39 µM. `Nc1cccnc1C(=O)Nc1nccs1` gave an IC50 of 32.8 µM. `CCCCCC(=O)Nc1cccnc1C(=O)Nc1nccs1` was tested, and the IC50 was 0.62 µM. For `O=C(Oc1cccnc1C(=O)Nc1nccs1)c1ccccc1`, the IC50 was 1.03 µM. `C/C=C(\C)C(=O)Nc1cccnc1C(=O)Nc1nccs1` was tested, and the IC50 was 10.9 µM. Compound `O=C(Cc1ccccc1)Oc1cccnc1C(=O)Nc1nccs1` has an IC50 of 0.2 µM. `CCC(=O)Oc1cccnc1C(=O)Nc1nccs1` showed an IC50 of 0.38 µM. For `O=CNc1cccnc1C(=O)Nc1nccs1`, the IC50 was 0.32 µM. With `O=C(Nc1nccs1)c1ccccn1` the IC50 was 7 µM. With `C=CCC(=O)Nc1cccnc1C(=O)Nc1nccs1` the IC50 was 0.38 µM.

The compounds below were run on Escherichia coli (assay: Antibacterial activity against enteropathogenic Escherichia coli ATCC 25922 was determined after 24 hr). Details: ATCC 25922, 24 h.
Format: functional
`O=C(Nc1cccnc1C(=O)Nc1nccs1)c1ccccc1F` gave an MIC of 250 µg/mL (≈ 730 µM). `CCC(=O)Oc1cccnc1C(=O)Nc1nccs1` was tested, and the MIC was 250 µg/mL (≈ 902 µM). In the case of `O=CNc1cccnc1C(=O)Nc1nccs1`, the MIC is reported as 125 µg/mL (≈ 503 µM). `O=C(Nc1nccs1)c1ccccn1` showed an MIC of 12.5 µg/mL (≈ 60.9 µM). With `C=CCC(=O)Nc1cccnc1C(=O)Nc1nccs1` the MIC was 125 µg/mL (≈ 434 µM).

What follows are compounds tested on Escherichia coli (assay: Selectivity of inhibitory activity of Methionine aminopeptidase 1 from Escherichia coli to Methionine aminopeptidase 1 from Saccharomyces cerevisiae). Details: not given.
`O=C(Nc1cccnc1C(=O)Nc1nccs1)c1ccccc1F` was tested, and the Ratio was under 0.0028. `O=C(Oc1cccnc1C(=O)Nc1nccs1)c1ccc(F)c(Br)c1` gave a Ratio of 0.74. `CCCCCC(=O)Oc1cccnc1C(=O)Nc1nccs1` gave a Ratio of 0.59. Work on `O=C(Oc1cccnc1C(=O)Nc1nccs1)c1cccc([N+](=O)[O-])c1` yielded a Ratio of under 0.006. Compound `CC(C)(C)OC(=O)Nc1cccnc1C(=O)Nc1nccs1` has a Ratio of 0.054. `O=C(Nc1cccnc1C(=O)Nc1nccs1)c1ccccc1` gave a Ratio of under 0.0089. `O=C(Oc1cccnc1C(=O)Nc1nccs1)c1ccc(F)cc1` was tested, and the Ratio was 0.018. Work on `O=C(Oc1cccnc1C(=O)Nc1nccs1)c1ccccc1F` yielded a Ratio of 0.052. With `O=C(Nc1nccs1)c1ncccc1NC(=O)C(F)(F)F` the Ratio was 0.069. In the case of `O=C(Nc1nccs1)c1ncccc1O`, the Ratio is reported as 0.38. `C/C=C(\C)C(=O)Oc1cccnc1C(=O)Nc1nccs1` gave a Ratio of 11. `Nc1cccnc1C(=O)Nc1nccs1` showed a Ratio of 0.052. For `CCCCCC(=O)Nc1cccnc1C(=O)Nc1nccs1`, the Ratio was 0.61. `O=C(Oc1cccnc1C(=O)Nc1nccs1)c1ccccc1` showed a Ratio of 1.2. Work on `C/C=C(\C)C(=O)Nc1cccnc1C(=O)Nc1nccs1` yielded a Ratio of 0.026. `O=C(Cc1ccccc1)Oc1cccnc1C(=O)Nc1nccs1` showed a Ratio of 2.7. In the case of `CCC(=O)Oc1cccnc1C(=O)Nc1nccs1`, the Ratio is reported as 14. Compound `O=CNc1cccnc1C(=O)Nc1nccs1` has a Ratio of 1. For `O=C(Nc1nccs1)c1ccccn1`, the Ratio was 0.71. `C=CCC(=O)Nc1cccnc1C(=O)Nc1nccs1` gave a Ratio of 0.34.

These compounds were tested against T2, Methionine aminopeptidase (Escherichia coli K-12, UniProt P0AE18) (assay: Inhibitory activity against Methionine aminopeptidase 1 from Escherichia coli). Details: not given.
T2 sequence (P0AE18 whole entry): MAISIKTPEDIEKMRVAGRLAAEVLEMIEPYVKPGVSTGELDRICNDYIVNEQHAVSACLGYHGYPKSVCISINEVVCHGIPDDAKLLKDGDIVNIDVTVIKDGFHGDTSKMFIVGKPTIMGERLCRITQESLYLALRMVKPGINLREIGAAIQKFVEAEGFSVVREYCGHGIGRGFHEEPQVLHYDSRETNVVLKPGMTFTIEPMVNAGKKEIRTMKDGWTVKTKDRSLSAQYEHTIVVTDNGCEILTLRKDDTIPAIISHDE
In short: as §1
With `O=C(Nc1cccnc1C(=O)Nc1nccs1)c1ccccc1F` the IC50 was 280 nM. With `O=C(Oc1cccnc1C(=O)Nc1nccs1)c1ccc(F)c(Br)c1` the IC50 was 2500 nM. `CCCCCC(=O)Oc1cccnc1C(=O)Nc1nccs1` was tested, and the IC50 was 1020 nM. With `O=C(Oc1cccnc1C(=O)Nc1nccs1)c1cccc([N+](=O)[O-])c1` the IC50 was 600 nM. With `CC(C)(C)OC(=O)Nc1cccnc1C(=O)Nc1nccs1` the IC50 was 180 nM. `O=C(Nc1cccnc1C(=O)Nc1nccs1)c1ccccc1` showed an IC50 of 890 nM. Compound `CCCC[C@@H](N)[C@H](O)C(=O)N[C@@H](C)C(=O)N[C@@H](CC(C)C)C(=O)OC` has an IC50 of 22900 nM. `O=C(Oc1cccnc1C(=O)Nc1nccs1)c1ccc(F)cc1` showed an IC50 of 1100 nM. `O=C(Oc1cccnc1C(=O)Nc1nccs1)c1ccccc1F` was tested, and the IC50 was 830 nM. With `O=C(Nc1nccs1)c1ncccc1NC(=O)C(F)(F)F` the IC50 was 340 nM. For `O=C(Nc1nccs1)c1ncccc1O`, the IC50 was 1870 nM. In the case of `C/C=C(\C)C(=O)Oc1cccnc1C(=O)Nc1nccs1`, the IC50 is reported as 4400 nM. In the case of `Nc1cccnc1C(=O)Nc1nccs1`, the IC50 is reported as 1700 nM. `CCCCCC(=O)Nc1cccnc1C(=O)Nc1nccs1` gave an IC50 of 380 nM. `O=C(Oc1cccnc1C(=O)Nc1nccs1)c1ccccc1` was tested, and the IC50 was 1220 nM. `C/C=C(\C)C(=O)Nc1cccnc1C(=O)Nc1nccs1` showed an IC50 of 280 nM. `O=C(Cc1ccccc1)Oc1cccnc1C(=O)Nc1nccs1` showed an IC50 of 540 nM. In the case of `CCC(=O)Oc1cccnc1C(=O)Nc1nccs1`, the IC50 is reported as 5400 nM. For `O=CNc1cccnc1C(=O)Nc1nccs1`, the IC50 was 330 nM. Work on `O=C(Nc1nccs1)c1ccccn1` yielded an IC50 of 5000 nM. `C=CCC(=O)Nc1cccnc1C(=O)Nc1nccs1` gave an IC50 of 130 nM.

Each compound was assayed on Pseudomonas aeruginosa (assay: Antibacterial activity against Pseudomonas aeruginosa ATCC 27853 was determined after 24 hr). Details: ATCC 27853, 24 h.
Format: functional
`O=C(Nc1cccnc1C(=O)Nc1nccs1)c1ccccc1F` gave an MIC of 250 µg/mL (≈ 730 µM). For `CCC(=O)Oc1cccnc1C(=O)Nc1nccs1`, the MIC was 500 µg/mL (≈ 1800 µM). `O=CNc1cccnc1C(=O)Nc1nccs1` was tested, and the MIC was 500 µg/mL (≈ 2010 µM). `O=C(Nc1nccs1)c1ccccn1` was tested, and the MIC was 250 µg/mL (≈ 1220 µM). Compound `C=CCC(=O)Nc1cccnc1C(=O)Nc1nccs1` has an MIC of 500 µg/mL (≈ 1730 µM).
